Article PMC3159870 (European journal of nuclear medicine and molecular imaging, 2010)
Read-outs that look alike come from different tables or passages of the source.

How the values were obtained:
[1] = biological target: TSPO; details: human brain tissue; cited from earlier work
[2] = test system: TSPO; assay: in vitro affinity for TSPO in human brain tissue; type: binding; details: PBR06 relative to PBR28
[3] = test system: TSPO; type: binding, human; details: membranes of white blood cells
[4] = octanol/phosphate buffer, pH 7.4; cited from earlier work
[5] = test system: TSPO; type: in vivo, human
In short: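 Eight healthy volunteers (2 women, 6 men; 32±11 y), each scanned once with each aryloxyanilide radioligand (18F: 170±26 MBq; 11C: 567±84 MBq; i.v. bolus). Dynamic PET on GE Advance. Radial arterial plasma parent separated by radio-HPLC gave the input function. VT fitted from the first 120 min, then divided by per-scan fP. Ten regions; mean ± SD; repeated-measures ANOVA.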

[6] = test system: TSPO; assay: in vivo affinity ratio from slope of regression of regional VT/fP; parameters: species or system human; details: VT/fP values in ten brain regions
[7] = radiation exposure; cited from earlier work
[8] = kinetics of radioligand in plasma and brain after bolus intravenous injection; type: in vivo, human
[9] = plasma free fraction; type: in vitro ADME, human; details: eight subjects
[10] = test system: TSPO; details: monkey brain; cited from earlier work
[11] = mean of ten brain regions, eight subjects, 120 min data

## COc1ccc(OC)c(CN(C(=O)CF)c2ccccc2Oc2ccccc2)c1 [PBR06]
[1]
  Ki: 1 nM
[2]
  fold higher in vitro affinity than PBR28: 2.5 fold

## COc1ccccc1CN(C(C)=O)c1cnccc1Oc1ccccc1 [PBR28]
[1]
  Ki: 2.5 nM
[3]
  fold lower affinity in non-binders than in the majority (90%) of the population: about 50 fold
[4]
  log D: 3.0

## COc1ccc(OC)c(CN(C(=O)C[18F])c2ccccc2Oc2ccccc2)c1 [^18F-PBR06]
[5]; Anterior cingulate
  VT: 2.05±0.42 ml × cm^−3
  VT/fP: 97.7±21.5 ml × cm^−3
[5]; Caudate
  VT: 1.72±0.28 ml × cm^−3
  VT/fP: 83.2±20.3 ml × cm^−3
[5]; Cerebellum
  VT: 2.26±0.61 ml × cm^−3
  VT/fP: 108.0±33.4 ml × cm^−3
[5]; Frontal cortex
  VT: 2.10±0.40 ml × cm^−3
  VT/fP: 100.3±22.6 ml × cm^−3
[5]; Medial temporal cortex
  VT: 2.05±0.46 ml × cm^−3
  VT/fP: 97.7±22.8 ml × cm^−3
[5]; Occipital cortex
  VT: 2.17±0.40 ml × cm^−3
  VT/fP: 104.0±24.3 ml × cm^−3
[5]; Parietal cortex
  VT: 2.10±0.39 ml × cm^−3
  VT/fP: 100.3±20.4 ml × cm^−3
[5]; Putamen
  VT: 1.98±0.36 ml × cm^−3
  VT/fP: 94.8±21.2 ml × cm^−3
[5]; Temporal cortex
  VT: 2.24±0.43 ml × cm^−3
  VT/fP: 107.4±27.7 ml × cm^−3
[5]; Thalamus
  VT: 2.37±0.44 ml × cm^−3
  VT/fP: 113.6±25.7 ml × cm^−3
[5]; [11]
  VT: 2.1±0.4 ml × cm^−3
  VT/fP: 100.7±24.0 ml × cm^−3
[6]
  95% confidence interval of slope (in vivo affinity ratio): 0.89–1.84
[7]
  effective dose: 18.5 µSv/MBq
[8]; human brain, after injection
  time of peak brain uptake of radioactivity: ≤ 5 min
[8]; human plasma, after injection
  time of peak plasma concentration of total parent radioligand: ≤ 2 min
[8]; mean of ten regions in eight subjects
  peak concentration of brain uptake: 1.2 SUV
[8]; range, ten regions in eight subjects
  peak concentration of brain uptake, range: 1.0–1.6 SUV
[9]
  plasma free fraction (fP): 2.2±0.6%
[10]
  specific binding as part of total uptake: greater than 90%
